According to ChEMBL document CHEMBL1145563, “Monoglycerides from the brown alga Sargassum sagamianum: Isolation, synthesis, and biological activity” (Bioorg Med Chem Lett, 2008):

How the values were obtained:
[1] = molecular target: T1, Prostaglandin G/H synthase 2 (Homo sapiens) (UniProt P35354); assay: Inhibition of COX2 at 50 uM
T1 sequence (whole entry): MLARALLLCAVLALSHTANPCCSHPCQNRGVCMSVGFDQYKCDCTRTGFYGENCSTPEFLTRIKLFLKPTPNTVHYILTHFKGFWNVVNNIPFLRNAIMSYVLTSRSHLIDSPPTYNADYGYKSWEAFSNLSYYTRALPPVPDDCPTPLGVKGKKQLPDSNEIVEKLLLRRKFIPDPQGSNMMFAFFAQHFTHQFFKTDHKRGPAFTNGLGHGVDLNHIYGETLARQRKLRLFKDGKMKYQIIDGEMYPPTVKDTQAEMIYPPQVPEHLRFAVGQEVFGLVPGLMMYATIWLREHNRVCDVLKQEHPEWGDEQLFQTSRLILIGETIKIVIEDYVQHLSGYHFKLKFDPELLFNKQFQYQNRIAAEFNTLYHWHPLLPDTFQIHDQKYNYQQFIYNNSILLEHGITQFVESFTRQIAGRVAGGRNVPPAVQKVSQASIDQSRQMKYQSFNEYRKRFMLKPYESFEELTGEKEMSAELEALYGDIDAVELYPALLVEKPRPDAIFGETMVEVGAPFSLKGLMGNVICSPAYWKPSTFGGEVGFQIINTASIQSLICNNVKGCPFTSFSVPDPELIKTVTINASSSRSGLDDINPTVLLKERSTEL
Summary of the method: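 COX-2 activity followed as PGE2 in the medium, measured in triplicate by enzyme immunoassay: samples, enzymatic tracer and specific antiserum incubated overnight at 4 °C, plates washed, Ellman's reagent added, absorbance at 414 nm read after 1–3 h. PGE2 read from a 50–0.39 pg/mL standard curve. Percent inhibition given as mean of three experiments.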

[2] = molecular target: T2, Phospholipase A2, membrane associated (Homo sapiens) (UniProt P14555); assay: Inhibition of sPLA2-2A at 10 uM by coupled enzyme assay
T2 sequence (whole entry): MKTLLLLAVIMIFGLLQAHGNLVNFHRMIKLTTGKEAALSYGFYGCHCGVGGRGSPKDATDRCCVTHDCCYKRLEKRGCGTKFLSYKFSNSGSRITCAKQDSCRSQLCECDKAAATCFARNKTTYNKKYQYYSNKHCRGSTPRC
Summary of the method: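 Phospholipase A2 activity measured by a coupled enzyme assay with DL-PC as substrate and lipoxygenase as the coupling enzyme. Percent inhibition given as mean of three experiments.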

Row | SMILES | inhibition [1] | inhibition [2]
1 | CCCCCCCC/C=C\CCCCCCCC(=O)OCC(O)CO (stereo unspecified) | 24.7% | 60.6%
2 | CC/C=C/C/C=C/C/C=C\C/C=C/C/C=C/CCCC(=O)OCC(O)CO (stereo unspecified) | 71.9% | 37.4%
3 | CCCCC/C=C/C/C=C\C/C=C/CCCCCCC(=O)OCC(O)CO (stereo unspecified) | – | 53.9%
4 | CCCCC/C=C\C/C=C\C/C=C\CCCCC(=O)OCC(O)CO (stereo unspecified) | -6.5% | 38.8%
5 | CCCCC/C=C/C/C=C\C/C=C/C/C=C/CCCC(=O)OCC(O)CO (stereo unspecified) | – | 33.6%
6 | CCCCCCCCCCCCCCCCCC(=O)OCC(O)CO (stereo unspecified) | 16.5% | 32.8%
7 | CCCCC/C=C/C/C=C\CCCCCCCC(=O)OCC(O)CO (stereo unspecified) | 20.5% | 38.1%
8 | CC/C=C\C/C=C\C/C=C\CCCCCCCC(=O)OCC(O)CO (stereo unspecified) | – | 32%

More lines, now with the values ahead:

Row | inhibition [1] | inhibition [2] | SMILES
9 | 86.8% | 37.9% | CCCCC/C=C/C/C=C/C/C=C\C/C=C/CCCCCC(=O)OCC(O)CO (stereo unspecified)
10 | 74.2% | 41.7% | CC/C=C/C/C=C/C/C=C/C/C=C\C/C=C/C/C=C/CCC(=O)OCC(O)CO (stereo unspecified)
11 | 92.9% | 37.4% | CC/C=C/C/C=C/C/C=C/C/C=C\C/C=C/CCCCCC(=O)OCC(O)CO (stereo unspecified)
12 | 35.6% | 26.1% | CC/C=C/C/C=C/C/C=C\C/C=C/CCCCC(=O)OC[C@@H](O)CO
